# The list is not random: actives were taken first. Their share in the collection is about 5.9%.
# GASC1 inh – KDM4C (human) demethylase inhibition | GST-KDM4C 2-372, H3K9me3 peptide, LANCE TR-FRET | inhibition, % at 12.5 µM | 96,000 tested, 0.15% active;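 active = mean replicate inhibition above about 25%, with at least 55% of replicates also reaching it, limit read from the data, passing the limit was not always enough; inconclusive = only one of those two conditions met; inactive = neither condition met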
#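 Assay system: GST-GASC-1 enzyme fragment 2-372 | Amount: 10 nM enzyme | Medium: HEPES buffer, pH 7.5, plus ascorbate | Reagent: H3K9me3 peptide substrate, Fe(II), 2-oxoglutarate | Doses: Single-point compound screen | Incubation: 30 min demethylation and 1 h detection at room temperature | Measured by: LANCE TR-FRET, excitation 340 nm, emissions 618 and 671 nm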
# Pf Dd2 inh – blocks growth of Plasmodium falciparum Dd2 parasites; activity change, % at 10 µM; 94,000 tested, 2.3% active; P. falciparum Dd2 growth, SYBR Green, 72 h; stronger effect = lower value; in the data active = activity change below about -80%; inconclusive = no clear call, values can overlap the other calls
# T cruzi growth-1 – T. cruzi proliferation inhibition | AID 624255 | 77,000 tested, 5.9% active | T. cruzi beta-gal in NIH3T3, GalScreen luminescence, 90 h | inhibition, % at 8.34 µM;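 active = mean inhibition above about 93%, with at least 55% of replicates each passing it, limit read from the data, passing the limit was not always enough; inconclusive = only one of those two conditions holds; inactive = neither condition holds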
# IDH1 mut inh – IDH1 R132H (human) inhibition | O75874 | IDH1 R132H reductase, diaphorase/resazurin fluorescence, 60 min | inhibition, % at 10 µM | 70,000 tested, 0.18% active; in the data active = inhibition above about 34%; inconclusive = no clear call, values can overlap the other calls; inactive = below about 11%;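 also: 0% = DMSO and 100% = no enzyme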
# Target sequence (O75874 whole entry R132H): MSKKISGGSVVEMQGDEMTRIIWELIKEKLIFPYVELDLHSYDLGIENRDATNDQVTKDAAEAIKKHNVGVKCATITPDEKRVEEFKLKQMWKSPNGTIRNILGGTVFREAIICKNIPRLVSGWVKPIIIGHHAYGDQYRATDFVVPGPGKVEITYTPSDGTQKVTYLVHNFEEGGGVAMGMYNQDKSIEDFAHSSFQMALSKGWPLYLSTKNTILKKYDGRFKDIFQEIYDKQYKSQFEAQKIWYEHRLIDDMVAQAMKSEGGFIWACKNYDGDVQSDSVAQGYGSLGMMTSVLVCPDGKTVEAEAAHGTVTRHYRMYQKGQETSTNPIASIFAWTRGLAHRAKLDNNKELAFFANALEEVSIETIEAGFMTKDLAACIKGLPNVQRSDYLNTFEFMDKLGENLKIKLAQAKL
# T cruzi growth-2 – Trypanosoma cruzi proliferation inhibition; shares compounds with T cruzi growth-1; T. cruzi beta-gal in NIH3T3, GalScreen luminescence, 90 h; inhibition, % at 8.35 µM; 5,600 tested, 72% active;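 active = mean replicate inhibition above about 95% and at least 55% of replicates individually reaching it, limit read from the data; inconclusive = only one of the two criteria is met; inactive = neither criterion is met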
# T cruzi growth-3 – inhibitors of T. cruzi proliferation. shares compounds with T cruzi growth-1. 5,600 tested, 21% active. T. cruzi beta-gal in NIH3T3, GalScreen luminescence, 90 h. inhibition, % at 2.09 µM;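 active = mean inhibition above about 95%, with at least 55% of replicates also reaching it, limit read from the data; inconclusive = meets just one of the two conditions; inactive = meets neither condition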;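 also: plate controls were neutral control median for no effect and positive control median for full effect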
# NIH3T3 tox – kills mouse NIH/3T3 fibroblasts. shares compounds with T cruzi growth-1. NIH/3T3 viability, CellTiter-Glo ATP luminescence, 90 h. cytotoxicity (signal decrease), % at 8.35 µM. 5,600 tested, 14% active. AID 651742;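 active = mean signal decrease across replicates above about 35% based on untreated-well scatter, with enough replicates individually passing, limit read from the data; inconclusive = no rule stated though some were filed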;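 also: 0% = median of neutral control wells and 100% = median of positive control wells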
# 3T3 cytotox 2 – kills mouse NIH/3T3 fibroblasts. NIH/3T3 viability, CellTiter-Glo ATP luminescence, 90 h. AID 651744. inhibition, % at 24.9 µM. shares compounds with T cruzi growth-1. 5,600 tested, 56% active;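 active = mean loss of cell viability signal at or above a set limit, and enough replicates individually reaching it; inconclusive = meets only the mean limit or only the replicate share; inactive = meets neither condition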;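 also: 0% = median of neutral control wells and 100% = median of positive control wells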
# Active calls of the source: *; ? = inconclusive; . = no result shown.
SMILES,GASC1 inh,Pf Dd2 inh,T cruzi growth-1,IDH1 mut inh,T cruzi growth-2,T cruzi growth-3,NIH3T3 tox,3T3 cytotox 2
COc1ccc(S(=O)(=O)N2CCCCN3[C@@H](CO)[C@H](c4ccc(C#CC(C)C)cc4)[C@@H]3C2)cc1,1.6,-31.6,103.6*,.,97.5*,84.8,46.3*,104.4*
C[C@@H]1CN([C@H](C)CO)C(=O)CCCn2cc(nn2)CO[C@@H]1CN(C)C(=O)CCC(F)(F)F,-1.4,-11.5,?,1.7,46.4,56.3,1.4,-0.4
C[C@H](CO)N1C[C@H](C)[C@H](CN(C)C(=O)Nc2ccc(C(F)(F)F)cc2)OCCCC[C@H](C)Oc2ccc(NC(=O)Nc3ccc(F)cc3)cc2C1=O,-0.5,58.7,?,3.5,.,.,.,.
C[C@@H]1CN([C@H](C)CO)C(=O)c2cccc(NC(=O)Nc3ccc(F)cc3)c2O[C@H]1CN(C)Cc1ccc(Oc2ccccc2)cc1,-0.9,-10.9,115.5*,.,100.8*,83.5,1.3,45.8*
COc1ccc(CNC(=O)C2CCCCC2C(=O)O)cc1 (stereo unspecified),.,.,.,0.4,.,.,.,.
COc1ccccc1CNC(=O)C[C@H]1C[C@H]2c3cc(NC(=O)NC4CCCC4)ccc3O[C@H]2[C@@H](CO)O1,-2.0,13.0,68.3,0.1,.,.,.,.
COc1ccccc1-c1cnc2c(c1)C(=O)N([C@@H](C)CO)C[C@@H](C)[C@@H](CN(C)Cc1cccc(F)c1)O2,0.5,-9.7,?,-0.1,81.9,43.0,24.1,51.9*
COc1cccc(NC(=O)N(C)C[C@H]2Oc3ncc(C#Cc4ccccc4)cc3C(=O)N([C@H](C)CO)C[C@H]2C)c1,.,-32.3,95.5,.,.,.,.,.
O=C(CSc1nc2ccccc2c(=O)n1-c1ccc(Br)cc1)Nc1cccc(F)c1,.,.,.,0.4,.,.,.,.
COCC#Cc1cnc2c(c1)C(=O)N([C@@H](C)CO)C[C@@H](C)[C@H](CN(C)Cc1ccc(-c3ccccc3)cc1)O2,-0.4,-44.2,120.5*,.,108.9*,62.0,45.9*,106.4*
Cc1cccc(-c2ccc([C@H]3[C@H](CO)N4CCCCN(C(=O)c5cccnc5)C[C@@H]34)cc2)c1,-1.0,27.3,115.7*,.,102.0*,41.8,38.8*,32.0*
C[C@@H]1CN([C@@H](C)CO)S(=O)(=O)c2ccc(/C=C/c3ccccc3)cc2O[C@@H]1CN(C)Cc1cccnc1,-0.7,-37.4,88.3*,-0.2,91.5,86.6,69.6*,94.5*
Cc1ccc(S(=O)(=O)Nc2ccc3c(c2)C(=O)N([C@H](C)CO)C[C@@H](C)[C@@H](CN(C)C(=O)Nc2cccc4ccccc24)OCCCC[C@@H](C)O3)cc1,-2.2,-86.1*,108.4*,0.3,101.9*,101.9*,13.0,5.0
Cc1noc(C)c1C(=O)N(C)C[C@H]1OCc2ccccc2-c2ccccc2C(=O)N([C@H](C)CO)C[C@H]1C,0.0,-9.8,?,.,75.4,4.0,-7.0,9.6
Cc1ccc(S(=O)(=O)N(C)C[C@@H]2OCCCC[C@@H](C)Oc3ccc(NC(=O)Cc4ccccc4)cc3C(=O)N([C@@H](C)CO)C[C@H]2C)cc1,0.6,-69.7,63.8,0.2,.,.,.,.
Cc1ccccc1-c1ccc([C@@H]2[C@H](CO)N3CCCCN(C(=O)NC4CCCC4)C[C@@H]23)cc1,0.6,-32.1,118.1*,.,106.3*,90.3,25.1,105.3*
COc1ccc(Cl)cc1NC(=O)CN1C(=O)c2ccccc2S1(=O)=O,.,.,.,-0.2,.,.,.,.
COc1cc([N+](=O)[O-])ccc1NC(=O)CN(C)S(=O)(=O)c1ccc(C)cc1,.,.,.,0.0,.,.,.,.
COc1ccccc1C#Cc1ccc([C@@H]2[C@H](CO)N3CCCCN(C(=O)C4CCC4)C[C@@H]23)cc1,-0.4,-14.8,86.9,.,.,.,.,.
COc1ccc(NC(=O)Nc2ccc3c(c2)C(=O)N([C@@H](C)CO)C[C@@H](C)[C@H](CN(C)CC2CCCCC2)OCCCC[C@@H](C)O3)cc1,-0.1,-73.2,?,.,98.5*,59.0,15.2,103.8*
N#Cc1ccc(-c2ccc3c(c2)[C@H]2[C@H](CCN2C(=O)C2CC2)[C@@H](CO)N3)cc1,?,16.3,104.7*,.,?,69.5,-1.9,31.7*
C[C@H](CO)N1C[C@H](C)[C@@H](CN(C)Cc2ccc(Oc3ccccc3)cc2)Oc2ncc(-c3ccncc3)cc2C1=O,3.7,-72.6,108.9*,0.2,110.8*,75.2,28.3,105.2*
CC(C)CC#Cc1ccc2c(c1)O[C@@H](CN(C)Cc1ccncc1)[C@@H](C)CN([C@H](C)CO)S2(=O)=O,-1.0,-55.5,129.8*,-0.1,100.2*,90.9,0.6,104.5*
C[C@@H]1CCCCO[C@H](CN(C)C(=O)CCCN(C)C)[C@@H](C)CN([C@H](C)CO)C(=O)c2cc(NC(=O)c3ccccc3)ccc2O1,1.9,8.3,99.5*,3.1,23.2,-38.1,-11.4,9.4
C/C=C/c1ccc2c(c1)O[C@@H](CN(C)Cc1ccncc1)[C@H](C)CN([C@@H](C)CO)S2(=O)=O,2.1,-52.5,108.2*,0.5,107.8*,104.7*,31.5,57.0*
SMILES,GASC1 inh,Pf Dd2 inh,T cruzi growth-1,IDH1 mut inh,T cruzi growth-2,T cruzi growth-3,NIH3T3 tox,3T3 cytotox 2
COc1ccc(S(=O)(=O)N(C)C[C@H]2OCCCC[C@@H](C)Oc3ccc(NC(=O)Nc4cccc5ccccc45)cc3C(=O)N([C@@H](C)CO)C[C@@H]2C)cc1,-5.3,-70.1,79.1,-0.3,.,.,.,.
C/C=C/c1ccc(C2[C@@H]3CN(Cc4cccc(OC)c4)C[C@H]2N3)cc1 (stereo partly specified),-0.3,-19.4,.,.,.,.,.,.
O=C(O)c1cccc(/C=N/NC(=O)c2ccc(C(=O)NO)cc2)c1,.,.,.,-0.5,.,.,.,.
CC(C)CC#Cc1ccc2c(c1)O[C@@H](CN(C)Cc1ccccc1)[C@@H](C)CN([C@@H](C)CO)S2(=O)=O,0.6,-66.9,125.3*,-0.3,96.3*,109.5*,11.3,105.7*
Cc1ccc(S(=O)(=O)N(C)C[C@H]2OCCCC[C@@H](C)Oc3ccc(NC(=O)Cc4ccccc4)cc3C(=O)N([C@@H](C)CO)C[C@H]2C)cc1,-1.2,-65.3,108.2*,.,105.5*,61.0,-19.2,-3.3
Cc1ccc(-c2ccc([C@@H]3[C@H]4CN(C(=O)Nc5ccccc5)CCCCN4[C@H]3CO)cc2)cc1,1.2,6.9,?,.,?,95.0,33.2,103.4*
C[C@@H]1CN([C@@H](C)CO)C(=O)c2cc(NC(=O)Nc3ccc(F)cc3)ccc2O[C@@H](C)CCCCO[C@@H]1CN(C)Cc1ccc(C(F)(F)F)cc1,0.0,-76.4,101.4*,.,104.6*,114.0*,21.2,2.9

# Source: PubChem
